Source: ChEMBL document CHEMBL1131493, “Inhibitors of farnesyl protein transferase. 4-Amido, 4-carbamoyl, and 4-carboxamido derivatives of 1-(8-chloro-6,11-dihydro-5H-benzo[5,6]- cyclohepta[1,2-b]pyridin-11-yl)piperazine and 1-(3-bromo-8-chloro-6,11- dihydro-5H-benzo[5,6]cyclohepta[1,2-b]pyridin-11-yl)piperazine” (J Med Chem, 1998)
“And” between values parts separate entries of the source, which are not always exact repeats. Equal entries are not always repeated.

What was measured:
[1] = In vivo antitumor efficacy in cynomolgus monkeys 0-48 hr after iv dose of 5 mg/kg expressed as Area under the curve; type: ADME, organism-based, Macaca fascicularis; parameters: time < 48 hr, dose 5 mg/kg, route intravenous; settings: cynomolgus monkey
How it was run: (§1)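 Serum pharmacokinetics in nude mice or cynomolgus monkeys after oral (po) or iv dosing. Compounds were given as hydrochloride salts in 20% HPβCD unless otherwise noted. Other formulations were the hydrochloride salt in saline, the micronized free base in 20% HPβCD or corn oil (po) with saline for iv, or the hydrochloride salt in 0.4% methyl cellulose (po).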

[2] = In vivo antitumor efficacy in cynomolgus monkeys 0-48 hr after peroral dose of 5 mg/kg expressed as Area under the curve; type: ADME, organism-based, Macaca fascicularis; parameters: time < 48 hr, dose 5 mg/kg, route oral; settings: cynomolgus monkey, po; how it was run: as §1
[3] = Maximal plasma concentration in cynomolgus monkeys after 5 mg/kg oral dose; type: ADME, organism-based, Macaca fascicularis; parameters: dose 5 mg/kg, route oral; settings: cynomolgus monkey; how it was run: as §1
[4] = Oral bioavailability in mouse (nude) (dose of 25 mg/kg); type: ADME, organism-based; settings: in vivo; how it was run: as §1
[5] = In vivo antitumor efficacy in nude mice 0-24 hr after peroral dose of 25 mg/kg expressed as Area under the curve; type: ADME, organism-based; parameters: time < 24 hr, dose 25 mg/kg, route oral; settings: nude, mouse, po; how it was run: as §1
[6] = In vivo antitumor efficacy in cynomolgus monkeys 0-48 hr after peroral dose of 10 mg/kg expressed as Area under the curve; type: ADME, organism-based, Macaca fascicularis; parameters: time < 48 hr, dose 10 mg/kg, route oral; settings: cynomolgus monkey, po; how it was run: as §1
Mus musculus [7] = test: In vivo antitumor efficacy after peroral dose of 25 mg/kg in mice expressed as duration for which compound was present above IC50; type: ADME, organism-based; parameters: dose 25 mg/kg, route oral; settings: po; how it was run: as §1
[8] = In vivo antitumor efficacy in nude mice after peroral dose of 10 mg/kg expressed as Area under the curve; type: ADME, organism-based; parameters: dose 10 mg/kg, route oral; settings: mouse, po; how it was run: as §1
[9] = In vivo antitumor efficacy in nude mice by injecting a dose of 25 mg/kg iv and serum half-life was determined; type: ADME, organism-based; parameters: dose 25 mg/kg, route intravenous; settings: mouse; how it was run: as §1
Mus musculus [10] = test: In vivo antitumor efficacy after peroral dose of 10 mg/kg in mice expressed as duration for which compound was present above IC50; type: ADME, organism-based; parameters: dose 10 mg/kg, route oral; settings: po; how it was run: as §1
[11] = target: geranylgeranyltransferase type-I (Rattus norvegicus, UniProt P53610+Q04631); test: Inhibition of rat Geranylgeranyl transferase (GGPT); type: protein-complex assay
[12] = In vivo antitumor efficacy peroral dose of 25 mg/kg expressed as duration for which compound was present above IC50; type: ADME, organism-based; parameters: dose 25 mg/kg, route oral; settings: po; how it was run: as §1
Cynomolgus monkey [13] = test: In vivo antitumor efficacy after peroral dose of 10 mg/kg in cynomolgus monkeys expressed as duration for which compound was present above IC50; type: ADME, organism-based, Macaca fascicularis; parameters: dose 10 mg/kg, route oral; settings: po; how it was run: as §1
[14] = (§2) Maximal plasma concentration in nude mice after 25 mg/kg oral dose; type: ADME, organism-based; parameters: dose 25 mg/kg, route oral; settings: mouse; how it was run: as §1
[15] = In vivo antitumor efficacy in cynomolgus monkeys by injecting a dose of 5 mg/kg, as HCl salt in saline solution,i/v and the serum half-life was determined; type: ADME, organism-based, Macaca fascicularis; parameters: dose 5 mg/kg; settings: cynomolgus monkey, iv; how it was run: as §1
[16] = Bioavailability in cynomolgus monkey (dose 5 mg/kg i.v.); type: ADME, organism-based, Macaca fascicularis; settings: in vivo, iv; how it was run: as §1
[17] = In vivo antitumor efficacy in nude mice 0-24 hr after iv dose of 25 mg/kg expressed as Area under the curve; type: ADME, organism-based; parameters: time < 24 hr, dose 25 mg/kg, route intravenous; settings: mouse; how it was run: as §1
[18] = (§3) Maximal plasma concentration in cynomolgus monkeys after 10 mg/kg oral dose; type: ADME, organism-based, Macaca fascicularis; parameters: dose 10 mg/kg, route oral; settings: cynomolgus monkey, plasma; how it was run: as §1
Cynomolgus monkey [19] = test: as §3; type: ADME, organism-based, Macaca fascicularis; parameters: dose 10 mg/kg, route oral; settings: in vivo; how it was run: as §1
[20] = as §2; type: ADME, organism-based; parameters: dose 25 mg/kg, route oral; settings: mouse; remark: listed apart in the source
[21] = target: T1, Protein farnesyltransferase (Homo sapiens, UniProt P49354+P49356); test: Inhibition of Farnesyltransferase from Ras-CVLS or Ras-CVLL in Cos-7 monkey kidney cells; type: cell-based, Chlorocebus aethiops
Mus musculus [22] = test: In vivo antitumor efficacy in nude mice by injecting a dose of 25 mg/kg, as HCl salt in saline solution, perorally and the duration of action was reported; type: ADME, organism-based; parameters: dose 25 mg/kg, route oral; settings: po
[23] = In vivo antitumor efficacy in nude mice by injecting a dose of 25 mg/kg, as HCl salt in saline solution, iv and the serum half-life was determined; type: ADME, organism-based; parameters: dose 25 mg/kg, route intravenous; settings: mouse
[24] = In vivo antitumor efficacy in nude mice by injecting a dose of 25 mg/kg, as HCl salt in saline solution, perorally and the total drug exposure was determined (0-4 hr); type: ADME, organism-based; parameters: time < 4 hr, dose 25 mg/kg, route oral; settings: mouse, po
[25] = target: T1, Protein farnesyltransferase; test: In vitro inhibition of farnesyltransferase farnesylation of the H-ras oncogene; type: protein-complex assay
[26] = In vivo antitumor efficacy in nude mice by injecting a dose of 25 mg/kg, as HCl salt in saline solution, iv and the total drug exposure was determined. (0-4 hr); type: ADME, organism-based; parameters: time < 4 hr, dose 25 mg/kg, route intravenous; settings: mouse
[27] = In vivo antitumor efficacy expressed as maximum plasma concentration 0.4 hr after a peroral dose of 25 mg/kg in cynomolgus monkeys; type: ADME, organism-based, Macaca fascicularis; parameters: dose 25 mg/kg, route oral; settings: cynomolgus monkey, po; how it was run: as §1
[28] = In vivo antitumor efficacy in nude mice 0-24 hr after intravenous dose of 25 mg/kg expressed as Area under the curve; type: ADME, organism-based; parameters: time < 24 hr, dose 25 mg/kg, route intravenous; settings: mouse; how it was run: as §1
[29] = In vivo antitumor efficacy in cynomolgus monkeys by injecting a dose of 10 mg/kg, as HCl salt in saline solution, perorally and the total drug exposure was determined (0-8 hr); type: ADME, organism-based, Macaca fascicularis; parameters: time < 8 hr, dose 10 mg/kg, route oral; settings: cynomolgus monkey, po; how it was run: as §1
[30] = (§4) In vivo antitumor efficacy in cynomolgus monkeys by injecting a dose of 25 mg/kg, as HCl salt in saline solution, iv and the serum half-life was determined; type: ADME, organism-based, Macaca fascicularis; parameters: dose 25 mg/kg, route intravenous; settings: cynomolgus monkey, serum; how it was run: as §1
Cynomolgus monkey [31] = test: as §4; type: ADME, organism-based, Macaca fascicularis; parameters: dose 25 mg/kg, route intravenous; settings: in vivo; how it was run: as §1
[32] = In vivo antitumor efficacy in nude mice by injecting a dose of 25 mg/kg, as HCl salt in saline solution, perorally and the total drug exposure was determined (0-24hr); type: ADME, organism-based; parameters: time < 24 hr, dose 25 mg/kg, route oral; settings: mouse, po
Cynomolgus monkey [33] = test: In vivo antitumor efficacy in cynomolgus monkeys by injecting a dose of 25 mg/kg, as HCl salt in saline solution, perorally and the maximum drug concentration was determined; type: ADME, organism-based, Macaca fascicularis; parameters: dose 25 mg/kg, route oral; settings: po; how it was run: as §1
[34] = In vivo antitumor efficacy in nude mice by injecting a dose of 25 mg/kg, as HCl salt in saline solution, iv and the total drug exposure was determined. (0-24hr); type: ADME, organism-based; parameters: time < 24 hr, dose 25 mg/kg, route intravenous; settings: mouse
[35] = Oral bioavailability in mouse (nude) (dose 25 mg/kg i.v.); type: ADME, organism-based; settings: in vivo
[36] = In vivo antitumor efficacy in cynomolgus monkeys by injecting a dose of 25 mg/kg, as HCl salt in saline solution, iv and the total drug exposure was determined. (0-8 hr); type: ADME, organism-based, Macaca fascicularis; parameters: time < 8 hr, dose 25 mg/kg, route intravenous; settings: cynomolgus monkey; how it was run: as §1
[37] = (§5) In vivo antitumor efficacy in cynomolgus monkeys by injecting a dose of 25 mg/kg, as the micronised free base in corn oil, perorally and the total drug exposure was determined (0-8 hr); type: ADME, organism-based, Macaca fascicularis; parameters: time < 8 hr, dose 25 mg/kg, route oral; settings: cynomolgus monkey, po; how it was run: as §1
Cynomolgus monkey [38] = test: as §5; type: ADME, organism-based, Macaca fascicularis; parameters: time < 8 hr, dose 25 mg/kg, route oral; settings: po, 8 h; how it was run: as §1
[39] = Bioavailability in cynomolgus monkey (dose 25 mg/kg i.v.); type: ADME, organism-based, Macaca fascicularis; settings: in vivo, iv; how it was run: as §1
[40] = In vivo antitumor efficacy expressed as plasma area under the curve 0.4 hr after a peroral dose of 25 mg/kg in nude mice; type: ADME, organism-based; parameters: time < 0.4 hr, dose 25 mg/kg, route oral; settings: mouse, po; how it was run: as §1
[41] = In vivo antitumor efficacy expressed as plasma area under the curve 0.4 hr after iv dose of 25 mg/kg in nude mice; type: ADME, organism-based; parameters: time < 0.4 hr, dose 25 mg/kg, route intravenous; how it was run: as §1

O=C(Cc1cc[n+]([O-])cc1)N1CCN(C2c3ccc(Cl)cc3CCc3cc(Br)cnc32)CC1 (centres undefined)
AUC at 48 h [1]: 24400 ng·h/mL
AUC at 48 h [2]: 9400 ng·h/mL
Cmax [3]: 1200 nM
bioavailability [4]: 84%
AUC at 24 h [5]: 19600 ng·h/mL
AUC at 48 h [6]: 35600 ng·h/mL
Time above IC50 (Mus musculus [7]): 7 h
AUC [8]: 16700 ng·h/mL
half-life [9]: 72 min
Time above IC50 (Mus musculus [10]): 24 h
IC50 [11]: > 38 µM
Time above IC50 [12]: 6 h
Time above IC50 (Cynomolgus monkey [13]): 24 h
Cmax [14]: 10 µM
half-life [15]: 156 min
bioavailability [16]: 38.5%
AUC at 24 h [17]: 23400 ng·h/mL
Cmax [18]: 5.7 µM
Cmax (Cynomolgus monkey [19]): 3000 nM

CN1CCC(CC(=O)N2CCN(C3c4ccc(Cl)cc4CCc4cccnc43)CC2)CC1 (centres undefined)
Cmax [20]: 1400 nM
IC50 [21]: 930 nM
Time above IC50 (Mus musculus [22]): 4 h
bioavailability [4]: 32%
half-life [23]: > 60 min
AUC at 4 h [24]: 1300 ng·h/mL
IC50 [25]: 1400 nM
AUC at 4 h [26]: 4100 ng·h/mL

O=C(Cc1cc[n+]([O-])cc1)N1CCN([C@@H]2c3ccc(Cl)cc3CCc3cc(Br)cnc32)CC1
bioavailability [4]: 100%
AUC at 24 h [5]: 31900 ng·h/mL
Time above IC50 (Mus musculus [7]): 7 h
Cmax [27]: 1800 nM
AUC at 24 h [28]: 27100 ng·h/mL
AUC at 8 h [29]: 9100 ng·h/mL
half-life [9]: 70.8 min
IC50 [11]: > 38 µM
Time above IC50 (Cynomolgus monkey [13]): 12 h
Cmax [14]: 25 µM

O=C(Cc1cccnc1)N1CCN(C2c3ccc(Cl)cc3CCc3cccnc32)CC1 (centres undefined)
half-life [30]: 90 min
T1/2 (Cynomolgus monkey [31]): 1.5 h
Cmax [20]: 3900 nM
AUC at 24 h [32]: 400 ng·h/mL
Time above IC50 (Mus musculus [22]): 0.3 h
Cmax (Cynomolgus monkey [33]): 290 nM and 110 nM
AUC at 24 h [34]: 1100 ng·h/mL
half-life [23]: 12 min
bioavailability [35]: 36%
IC50 [11]: > 46 µM
AUC at 8 h [36]: 48600 ng·h/mL
AUC at 8 h [37]: 450 ng·h/mL
AUC (Cynomolgus monkey [38]): 1.07 uh ml-1
F [39]: 1.4%
bioavailability [39]: 2.2%

O=C(Cc1ccncc1)N1CCN(C2c3ccc(Cl)cc3CCc3cccnc32)CC1 (centres undefined)
AUC at 0.4 h [40]: 240 ng·h/mL
AUC at 0.4 h [41]: 1800 ng·h/mL
bioavailability [4]: 13%
half-life [9]: 12 min
IC50 [11]: > 46 µM
Time above IC50 [12]: 1 h
Cmax [14]: 0.9 µM
